Here are results for 39 molecules from PubChem BioAssay AID504338 (NMMLSC, 2011).

Calls of active or inactive are those of the source.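 Rule for the calls: active = GFP response vs DMSO above 150% with enough events counted; inconclusive = fewer than 70 events counted for a yeast strain; inactive = the rest.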

This assay can be described thus: yeast TOR reporter LAP4-GFP retest – cell-based, third cherry pick, flow cytometry, confirmation (AID 504338).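 Note: ratio to plate DMSO wells so 100% equals DMSO level rather than 0%.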 Particulars: S. cerevisiae LAP4-GFP strain, 3 h, at 10 µM, hits give high values. A digest of the protocol:
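material = yeast LAP4-GFP strain | medium = synthetic complete growth medium for yeast | doses = 10 µM, one concentration | schedule = compound exposure for 3 h at 30 °C | signal = flow cytometric GFP fluorescence | read-out basis = percent of mean DMSO-control median fluorescence | control set = rapamycin 400 ng/mL as positive control, DMSO wells as reference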
Background: In flow cytometry, cells or beads pass a laser one at a time.
`Cc1ccc2c(Cl)cc(Cl)c(OCC(=O)O)c2n1`: the GFP response vs DMSO is 100% (inactive).
Next, `C=CCNc1nc(N)c([N+](=O)[O-])c(Nc2ccccc2OC)n1`: 100% (inactive); `Nc1nc(NCCOCCO)nc(Nc2cccc(F)c2)c1[N+](=O)[O-]`: 104% (inactive); `Brc1ccc2ncnc(NCc3ccccc3)c2c1`: 107% (inactive).
Next, `Cc1cc(C)c2ccc(C(=O)O)nc2c1O`: 107% (inactive).
On to `Cc1nc(Nc2ccc(Br)cc2Br)c([N+](=O)[O-])c(=O)[nH]1`, for which the GFP response vs DMSO is 106% (inactive).
As for `O=c1cc(C(F)(F)F)[nH]c2c(OC(F)(F)F)cccc12`, the figure is 98.6% (inactive); as for `C=CCNc1nc(N)c([N+](=O)[O-])c(Nc2cccc(Cl)c2)n1`, 104% (inactive).
As for `CC(=O)C(Cl)C(=O)Nc1ccccc1` (centres undefined), the figure is 124% (inactive); as for `CC(=O)Nn1cnc2c(c1=O)C1(CCCCC1)Cc1ccccc1-2`, 106% (inactive).
Next, `Cc1ccc2nc(-c3ccc(NC(=O)c4cccnc4)cc3)oc2c1`: 103% (inactive); `Cc1cccc(Nc2cc(=O)[nH]c(=O)[nH]2)c1`: 106% (inactive).
In the case of `CCCCC(=O)NCCc1cc2c(OC)ccc(OC)c2[nH]c1=O`, the GFP response vs DMSO is 108% (inactive).
Next, `OCCNc1ncnc2ccc(Br)cc12`: 98.6% (inactive); `Cn1c(NCCO)nc2c(c1=O)C1(CCCCC1)Cc1ccccc1-2`: 104% (inactive).
In the case of `COc1cccc2c(O)cc(=O)n(C)c12`, the GFP response vs DMSO was 104% (inactive).
`CC(C)Nc1ncnc2ccc(Br)cc12`: the GFP response vs DMSO was 106% (inactive).
In the case of `COc1ccc(OC)c(N/C(C)=C/C(=O)c2ccccc2)c1`, the GFP response vs DMSO was 103% (inactive).
Next, `COc1ccccc1Nc1nc(NCC(C)C)nc(N)c1[N+](=O)[O-]`: 104% (inactive).
As for `Oc1c(I)cc(Cl)c2cccnc12`, the GFP response vs DMSO was 192% (active).
For `Nc1c(C(=O)O)ccc2c1C(=O)c1ccccc1C2=O`, the GFP response vs DMSO was 115% (inactive).
Turning to `NC(=O)c1ccnc2c(O)cccc12`, the GFP response vs DMSO is 101% (inactive).
Next, `CC(=O)CC(=O)Nc1ccc(C(N)=O)cc1`: 101% (inactive); `Cc1cc(C)c2ccc(N)nc2c1O`: 97.2% (inactive); `OCc1ccc(O)c2ncccc12`: 101% (inactive).
As for `COc1ccccc1-c1cc(C(F)(F)F)nc(S(=O)(=O)CCCC(=O)O)n1`, the figure is 112% (inactive); as for `O=C(Nc1ccccc1)O/N=C1/CCCc2occc21`, 107% (inactive).
Regarding `COc1ccc(N/C=C/C(=O)c2ccc(Cl)cc2)cc1`, the GFP response vs DMSO was 110% (inactive).
As for `O=C(Nc1ccccc1)ON=C1c2ccccc2-c2ccccc21`, the figure is 106% (inactive); as for `Cc1ccc2c(C)ccc(O)c2n1`, 101% (inactive); as for `Nc1cc(C(=O)O)c(N)c2c1C(=O)c1ccccc1C2=O`, 106% (inactive).
As for `Oc1ccc(F)c2cccnc12`, the figure is 106% (inactive).
Next, `CC1=NNC(=O)/C1=C\c1cn(-c2ccccc2)nc1-c1ccc(F)cc1`: 179% (active).
As to `Nc1cccc2c1C(=O)c1ccc(Cl)cc1C2=O`, the GFP response vs DMSO was 100% (inactive).
On to `CC(=O)Nc1ccc(-c2nc3cc(Cl)ccc3o2)cc1`, for which the GFP response vs DMSO is 104% (inactive).
With `CCCC(=O)Nn1cnc2c(c1=O)C1(CCCC1)Cc1ccccc1-2`, the GFP response vs DMSO is 103% (inactive).
As for `Nc1c(O)ccc2c1C(=O)c1ccccc1C2=O`, the GFP response vs DMSO was 101% (inactive).
Take `O=C(O)c1ccc2cccnc2c1O`: the GFP response vs DMSO was 106% (inactive).
As for `Nc1ccc(O)c2c1C(=O)c1ccccc1C2=O`, the figure is 98.6% (inactive).
